ChEMBL document CHEMBL3046030, “Implementation of bio-fungicides and seed treatment in organic rice cv. KDML 105 farming” (2009)

How the values were obtained:
Type in all cases: functional
Bipolaris oryzae [1] = assay: Antifungal activity against Bipolaris oryzae assessed as mycelial growth inhibition after 96 hr by agar overlay method
In short: (§1)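 Agar overlay method: plant extract or essential oil was mixed into PDA at 0.10, 0.25, 0.50 and 1.00% v/v. A 5 mm plug from a 7-day culture was placed upside down on each plate and incubated 96 h at 25±2°C. Colony diameter was compared with an untreated control as % inhibition = (C−T)/C×100, using four replicates averaged. IC50 was derived by regression of the concentration–response curve.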

Aspergillus niger [2] = assay: Antifungal activity against Aspergillus niger assessed as mycelial growth inhibition after 96 hr by agar overlay method; in short: as §1
Aspergillus flavus [3] = assay: Antifungal activity against Aspergillus flavus assessed as mycelial growth inhibition after 96 hr by agar overlay method; in short: as §1
Alternaria solani [4] = assay: Antifungal activity against Alternaria solani assessed as mycelial growth inhibition after 96 hr by agar overlay method; in short: as §1
Aspergillus flavus [5] = assay: Antifungal activity against Aspergillus flavus assessed as inhibition of spore germination at 0.25% after 24 hr by compound microscopy
Alternaria solani [6] = assay: Antifungal activity against Alternaria solani assessed as inhibition of spore germination at 0.25% after 24 hr by compound microscopy
In short: (§2)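 Spores were raised by growing the fungus 3 days at 25±2°C in aqueous PDA, rinsing the mycelium three times in distilled water, and holding it 2 more days. The suspension was adjusted to about 10^6 cfu/mL by hemacytometer and spread on slides carrying a thin PDA layer. An open watch glass held plant extract or essential oil (0.10–1.00% v/v), or sterile water as control. Slides were sealed in moist dishes for 24 h at 25±2°C. Encysted spores were counted at x100, and % inhibition was calculated against control.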

Rhizoctonia solani [7] = assay: Antifungal activity against Rhizoctonia solani assessed as inhibition of spore germination at 0.10% after 24 hr by compound microscopy; in short: as §2
Curvularia [8] = assay: Antifungal activity against Curvularia sp. assessed as inhibition of spore germination at 0.10% after 24 hr by compound microscopy
Fusarium verticillioides [9] = assay: Antifungal activity against Fusarium verticillioides assessed as inhibition of spore germination at 0.10% after 24 hr by compound microscopy; in short: as §2
Aspergillus niger [10] = assay: Antifungal activity against Aspergillus niger assessed as inhibition of spore germination at 0.10% after 24 hr by compound microscopy
Aspergillus flavus [11] = assay: Antifungal activity against Aspergillus flavus assessed as inhibition of spore germination at 0.10% after 24 hr by compound microscopy
Alternaria solani [12] = assay: Antifungal activity against Alternaria solani assessed as inhibition of spore germination at 0.10% after 24 hr by compound microscopy; in short: as §2
Rhizoctonia solani [13] = assay: Antifungal activity against Rhizoctonia solani assessed as mycelial growth inhibition at 1% after 96 hr by agar overlay method
In short: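 PDA containing plant extract or essential oil (0.10–1.00% v/v) was used for the agar overlay. A 5 mm plug from a 7-day-old R. solani culture was placed upside down, then incubated 96 h at 25±2°C. Colony diameter was measured against a simultaneous untreated control, and inhibition was calculated as [(C−T)/C]×100. Four replicates were averaged.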

Nigrospora [14] = assay: Antifungal activity against Nigrospora sp. assessed as mycelial growth inhibition at 1% after 96 hr by agar overlay method; in short: as §1
Fusarium verticillioides [15] = assay: Antifungal activity against Fusarium verticillioides assessed as mycelial growth inhibition at 1% after 96 hr by agar overlay method; in short: as §1
Curvularia [16] = assay: Antifungal activity against Curvularia sp. assessed as mycelial growth inhibition at 1% after 96 hr by agar overlay method; in short: as §1
Bipolaris oryzae [17] = assay: Antifungal activity against Bipolaris oryzae assessed as mycelial growth inhibition at 1% after 96 hr by agar overlay method; in short: as §1
Aspergillus niger [18] = assay: Antifungal activity against Aspergillus niger assessed as mycelial growth inhibition at 1% after 96 hr by agar overlay method; in short: as §1
Aspergillus flavus [19] = assay: Antifungal activity against Aspergillus flavus assessed as mycelial growth inhibition at 1% after 96 hr by agar overlay method; in short: as §1
Alternaria solani [20] = assay: Antifungal activity against Alternaria solani assessed as mycelial growth inhibition at 1% after 96 hr by agar overlay method; in short: as §1
Rhizoctonia solani [21] = assay: Antifungal activity against Rhizoctonia solani assessed as mycelial growth inhibition after 96 hr by agar overlay method
In short: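 Agar overlay on PDA with extract or oil at 0.10, 0.25, 0.50 and 1.00% v/v. A 5 mm plug from a 7-day R. solani culture was incubated 96 h at 25±2°C, colony diameter was measured, and % inhibition versus untreated control was calculated in four replicates. IC50 was derived by regression of % inhibition against concentration.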

Nigrospora [22] = assay: Antifungal activity against Nigrospora sp. assessed as mycelial growth inhibition after 96 hr by agar overlay method; in short: as §1
Fusarium verticillioides [23] = assay: Antifungal activity against Fusarium verticillioides assessed as mycelial growth inhibition after 96 hr by agar overlay method; in short: as §1
Curvularia [24] = assay: Antifungal activity against Curvularia sp. assessed as mycelial growth inhibition after 96 hr by agar overlay method; in short: as §1
Rhizoctonia solani [25] = assay: Antifungal activity against Rhizoctonia solani assessed as inhibition of spore germination at 1% after 24 hr by compound microscopy
In short: (§3)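 R. solani grown 3 days at 25±2°C in aqueous PDA, rinsed three times with distilled water, then held 2 days to induce spores. Suspension set to about 10^6 cfu/mL by hemacytometer and spread on a thin PDA layer on slides. Watch glass held extract/oil (0.10–1.00% v/v) or sterile water control. Moist sealed chamber, 24 h, 25±2°C; encysted spores counted at x100; % inhibition versus control.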

Curvularia [26] = assay: Antifungal activity against Curvularia sp. assessed as inhibition of spore germination at 1% after 24 hr by compound microscopy
Fusarium verticillioides [27] = assay: Antifungal activity against Fusarium verticillioides assessed as inhibition of spore germination at 1% after 24 hr by compound microscopy; in short: as §2
Aspergillus niger [28] = assay: Antifungal activity against Aspergillus niger assessed as inhibition of spore germination at 1% after 24 hr by compound microscopy
Aspergillus flavus [29] = assay: Antifungal activity against Aspergillus flavus assessed as inhibition of spore germination at 1% after 24 hr by compound microscopy
Alternaria solani [30] = assay: Antifungal activity against Alternaria solani assessed as inhibition of spore germination at 1% after 24 hr by compound microscopy; in short: as §2
Rhizoctonia solani [31] = assay: Antifungal activity against Rhizoctonia solani assessed as inhibition of spore germination at 0.5% after 24 hr by compound microscopy; in short: as §3
Curvularia [32] = assay: Antifungal activity against Curvularia sp. assessed as inhibition of spore germination at 0.5% after 24 hr by compound microscopy
Fusarium verticillioides [33] = assay: Antifungal activity against Fusarium verticillioides assessed as inhibition of spore germination at 0.5% after 24 hr by compound microscopy; in short: as §2
Aspergillus niger [34] = assay: Antifungal activity against Aspergillus niger assessed as inhibition of spore germination at 0.5% after 24 hr by compound microscopy
Aspergillus flavus [35] = assay: Antifungal activity against Aspergillus flavus assessed as inhibition of spore germination at 0.5% after 24 hr by compound microscopy
Alternaria solani [36] = assay: Antifungal activity against Alternaria solani assessed as inhibition of spore germination at 0.5% after 24 hr by compound microscopy; in short: as §2
Rhizoctonia solani [37] = assay: Antifungal activity against Rhizoctonia solani assessed as inhibition of spore germination at 0.25% after 24 hr by compound microscopy; in short: as §3
Curvularia [38] = assay: Antifungal activity against Curvularia sp. assessed as inhibition of spore germination at 0.25% after 24 hr by compound microscopy
Fusarium verticillioides [39] = assay: Antifungal activity against Fusarium verticillioides assessed as inhibition of spore germination at 0.25% after 24 hr by compound microscopy; in short: as §2
Aspergillus niger [40] = assay: Antifungal activity against Aspergillus niger assessed as inhibition of spore germination at 0.25% after 24 hr by compound microscopy
Nigrospora [41] = assay: Antifungal activity against Nigrospora sp. at 0.25%
Curvularia [42] = assay: Antifungal activity against Curvularia sp. at 0.25%
Rhizoctonia solani [43] = assay: Antifungal activity against Rhizoctonia solani at 0.25%
Alternaria solani [44] = assay: Antifungal activity against Alternaria solani at 1%
Bipolaris oryzae [45] = assay: Antifungal activity against Bipolaris oryzae at 0.25%
Aspergillus niger [46] = assay: Antifungal activity against Aspergillus niger at 0.25%
Aspergillus flavus [47] = assay: Antifungal activity against Aspergillus flavus at 0.25%
Alternaria solani [48] = assay: Antifungal activity against Alternaria solani at 0.25%
Rhizoctonia solani [49] = assay: Antifungal activity against Rhizoctonia solani at 1%
Colletotrichum = assay: Antifungal activity against Colletotrichum sp. at 1%
Fusarium verticillioides [50] = assay: Antifungal activity against Fusarium verticillioides at 1%
Nigrospora [51] = assay: Antifungal activity against Nigrospora sp. at 1%
Bipolaris oryzae [52] = assay: Antifungal activity against Bipolaris oryzae at 1%
Curvularia [53] = assay: Antifungal activity against Curvularia sp. at 1%
Aspergillus niger [54] = assay: Antifungal activity against Aspergillus niger at 1%
Aspergillus flavus [55] = assay: Antifungal activity against Aspergillus flavus at 1%
Fusarium verticillioides [56] = assay: Antifungal activity against Fusarium verticillioides at 0.25%

O=C1C2CC=CCC2C(=O)N1SC(Cl)(Cl)Cl (stereo unspecified) [CAPTAN]
growth inhibition (GI) (Bipolaris oryzae [1]): 1.11%
growth inhibition (GI) (Aspergillus niger [2]): 4.06%
growth inhibition (GI) (Aspergillus flavus [3]): 8.13%
growth inhibition (GI) (Alternaria solani [4]): 4.6%
growth inhibition (GI) (Aspergillus flavus [5]): 100%
growth inhibition (GI) (Alternaria solani [6]): 100%
growth inhibition (GI) (Rhizoctonia solani [7]): 100%
growth inhibition (GI) (Curvularia [8]): 100%
growth inhibition (GI) (Fusarium verticillioides [9]): 100%
growth inhibition (GI) (Aspergillus niger [10]): 100%
growth inhibition (GI) (Aspergillus flavus [11]): 100%
growth inhibition (GI) (Alternaria solani [12]): 100%
growth inhibition (GI) (Rhizoctonia solani [13]): 17.06%
growth inhibition (GI) (Nigrospora [14]): 6.97%
growth inhibition (GI) (Fusarium verticillioides [15]): 23.39%
growth inhibition (GI) (Curvularia [16]): 9.15%
growth inhibition (GI) (Bipolaris oryzae [17]): 21.1%
growth inhibition (GI) (Aspergillus niger [18]): 13.95%
growth inhibition (GI) (Aspergillus flavus [19]): 18.02%
growth inhibition (GI) (Alternaria solani [20]): 2.63%
growth inhibition (GI) (Rhizoctonia solani [21]): 13.78%
growth inhibition (GI) (Nigrospora [22]): 2.82%
growth inhibition (GI) (Fusarium verticillioides [23]): 12.28%
growth inhibition (GI) (Curvularia [24]): 8.45%
growth inhibition (GI) (Rhizoctonia solani [25]): 100%
growth inhibition (GI) (Curvularia [26]): 100%
growth inhibition (GI) (Fusarium verticillioides [27]): 100%
growth inhibition (GI) (Aspergillus niger [28]): 100%
growth inhibition (GI) (Aspergillus flavus [29]): 100%
growth inhibition (GI) (Alternaria solani [30]): 100%
growth inhibition (GI) (Rhizoctonia solani [31]): 100%
growth inhibition (GI) (Curvularia [32]): 100%
growth inhibition (GI) (Fusarium verticillioides [33]): 100%
growth inhibition (GI) (Aspergillus niger [34]): 100%
growth inhibition (GI) (Aspergillus flavus [35]): 100%
growth inhibition (GI) (Alternaria solani [36]): 100%
growth inhibition (GI) (Rhizoctonia solani [37]): 100%
growth inhibition (GI) (Curvularia [38]): 100%
growth inhibition (GI) (Fusarium verticillioides [39]): 100%
growth inhibition (GI) (Aspergillus niger [40]): 100%

C=CCc1ccc(O)c(OC)c1 [EUGENOL]
inhibition (INH) (Nigrospora [41]): 50.04%
inhibition (INH) (Curvularia [42]): 50.04%
inhibition (INH) (Rhizoctonia solani [43]): 100%
inhibition (INH) (Alternaria solani [44]): 100%
inhibition (INH) (Bipolaris oryzae [45]): 86.98%
inhibition (INH) (Aspergillus niger [46]): 70.58%
inhibition (INH) (Aspergillus flavus [47]): 44.22%
inhibition (INH) (Alternaria solani [48]): 100%
inhibition (INH) (Rhizoctonia solani [49]): 100%
inhibition (INH) (Colletotrichum): 100%
inhibition (INH) (Fusarium verticillioides [50]): 100%
inhibition (INH) (Nigrospora [51]): 98.23%
inhibition (INH) (Bipolaris oryzae [52]): 100%
inhibition (INH) (Curvularia [53]): 97.04%
growth inhibition (GI) (Aspergillus flavus [5]): 65.6%
growth inhibition (GI) (Alternaria solani [6]): 24.16%
growth inhibition (GI) (Rhizoctonia solani [7]): 93.53%
growth inhibition (GI) (Curvularia [8]): 44.94%
growth inhibition (GI) (Fusarium verticillioides [9]): 21.88%
growth inhibition (GI) (Aspergillus niger [10]): 37.59%
growth inhibition (GI) (Aspergillus flavus [11]): 54%
growth inhibition (GI) (Alternaria solani [12]): 14.41%
inhibition (INH) (Aspergillus niger [54]): 100%
inhibition (INH) (Aspergillus flavus [55]): 100%
inhibition (INH) (Fusarium verticillioides [56]): 100%
growth inhibition (GI) (Rhizoctonia solani [25]): 100%
growth inhibition (GI) (Curvularia [26]): 100%
growth inhibition (GI) (Fusarium verticillioides [27]): 100%
growth inhibition (GI) (Aspergillus niger [28]): 100%
growth inhibition (GI) (Aspergillus flavus [29]): 100%
growth inhibition (GI) (Alternaria solani [30]): 100%
growth inhibition (GI) (Rhizoctonia solani [31]): 100%
growth inhibition (GI) (Curvularia [32]): 100%
growth inhibition (GI) (Fusarium verticillioides [33]): 100%
growth inhibition (GI) (Aspergillus niger [34]): 100%
growth inhibition (GI) (Aspergillus flavus [35]): 100%
growth inhibition (GI) (Alternaria solani [36]): 65.68%
growth inhibition (GI) (Rhizoctonia solani [37]): 100%
growth inhibition (GI) (Curvularia [38]): 85.39%
growth inhibition (GI) (Fusarium verticillioides [39]): 74.11%
growth inhibition (GI) (Aspergillus niger [40]): 65.6%
